ChEMBL document CHEMBL5104108, “Concise synthesis and biological activity evaluation of novel pyrazinyl-aryl urea derivatives against several cancer cell lines, which can especially induce T24 apoptotic and necroptotic cell death” (RSC Med Chem, 2022)
The source made the active and inactive calls. The rule behind the calls is not given here.

Experiments:
[1] = tested on: T-24; test: Induction of mitochondrial dysfunction in human T24 cells assessed as decrease in mitochondrial membrane potential at 5 to 10 uM measured by JC-1 staining based assay; assay type: functional, cell-based; conditions: dose 5-10 µM
How it was run: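 Floating and adherent T24 cells pooled after pretreatment. Washed in cold PBS and stained in the dark with JC-1 (10 μg mL−1). Red and green fluorescence imaged by laser scanning confocal microscopy, five random fields per sample.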

[2] = tested on: T-24; test: Down-regulation of RIPK3 expression in human T24 cells at 7.5 to 10 uM measured in presence of 60 uM Nec-1 after 16 hrs by Western blot analysis; assay type: functional, cell-based; conditions: dose 7.5-10 µM
How it was run: (§1)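 T24 cells co-incubated 16 h with or without Nec-1 (60 μM). Lysates quantified by BCA, 40 μg protein resolved by SDS-PAGE, transferred to PVDF, probed with primary and peroxidase-conjugated secondary antibodies, detected by ECL. Band gray values normalized to β-actin loading control.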

[3] = tested on: T-24; test: Down-regulation of RIPK1 expression in human T24 cells at 7.5 to 10 uM measured in presence of 60 uM Nec-1 after 16 hrs by Western blot analysis; assay type: functional, cell-based; conditions: dose 7.5-10 µM; how it was run: as §1
[4] = Tmax in Sprague-Dawley rat at 6 mg/kg, IG measured HPLC analysis; assay type: ADME, organism-based; conditions: in vivo, po
How it was run: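 Fasted (12 h) male-unspecified Sprague-Dawley rats (250 ± 20 g), n = 6 per group. Single intragastric dose of suspension (2 mg mL−1 in Tween 80/0.9% NaCl 1.5:5 v/v). Orbital blood drawn at 0.5–48 h and plasma assayed by reversed-phase C18 HPLC-UV. One-compartment fit, weight 1.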

[5] = tested on: T-24; test: Antiproliferative activity against human T24 cells measured after 24 hrs by MTT assay; assay type: functional, cell-based; conditions: T-24, 24 h
How it was run: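 Cells seeded 5 × 10^3 per well, grown overnight at 37 °C, then exposed to compound at final 1–40 μM (1, 2.5, 5, 7.5, 10, 12.5, 15, 20, 30, 40 μM) for the stated period. MTT added, 4 h at 37 °C, formazan dissolved in DMSO, absorbance read. IC50 = concentration killing 50% of cells relative to untreated control; mean ± S.D. of four independent experiments.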

[6] = Clearance in Sprague-Dawley rat at 6 mg/kg, IG measured HPLC analysis; assay type: ADME, organism-based; conditions: in vivo, po
[7] = tested on: T-24; test: Up-regulation of RIPK3 expression in human T24 cells at 7.5 to 10 uM measured after 16 hrs by Western blot analysis; assay type: functional, cell-based; conditions: dose 7.5-10 µM
[8] = tested on: T-24; test: Down-regulation of RIPK2 expression in human T24 cells at 7.5 to 10 uM measured in presence of 60 uM Nec-1 after 16 hrs by Western blot analysis; assay type: functional, cell-based; conditions: dose 7.5-10 µM; how it was run: as §1
[9] = tested on: T-24; test: Induction of necroptosis in human T24 cells assessed as necrotic cells at 7.5 to 12.5 uM measured after 16 hrs by flow cytometry analysis; assay type: functional, cell-based; conditions: dose 7.5-12.5 µM
How it was run: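 T24 cells in 60 mm dishes treated at 37 °C for 16 h with or without Nec-1 (60 μM). Washed thrice in PBS, then stained with Annexin V-FITC/PI for 15 min at room temperature in the dark. Flow cytometry, ≥1 × 10^4 events. Necrotic fraction taken as Annexin−/PI+. Done in triplicate.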

[10] = tested on: T-24; test: Induction of intracellular reactive oxygen species production in human T24 cells assessed as ROS level at 5 uM measured after 16 hrs by flow cytometry analysis; assay type: functional, cell-based
How it was run: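 After 16 h treatment, floating and adherent T24 cells pooled and loaded with DCFH-DA (final 10 μM) for 30 min at 37 °C in the dark, washed, resuspended in PBS and analyzed by flow cytometry; fluorescence also quantified by luminescence spectrometry. ROS expressed relative to control; mean ± S.D. of three independent experiments.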

[11] = tested on: T-24; test: Induction of apoptosis in human T24 cells assessed as apoptotic cells at 7.5 uM measured after 10 hrs by Annexin-V/FITC and propidium iodide staining based flow cytometry analysis; assay type: functional
How it was run: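 T24 cells in 60 mm dishes treated 10 h at 37 °C, collected, PBS-washed, resuspended in binding buffer, stained with Annexin V-FITC and PI for 15 min at room temperature in the dark. At least 1 × 10^4 events per sample by flow cytometry; apoptotic cells = early (Annexin+/PI−) plus late (Annexin+/PI+). Triplicate experiments.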

[12] = Cmax in Sprague-Dawley rat at 12 mg/kg, IG measured HPLC analysis; assay type: ADME, organism-based; parameters: dose 12 mg/kg, route ig; conditions: in vivo, po

- Tmax [4]: 12 h
- CL/F [6]: 0.811 mL/min
- Cmax [12]: 3.36 µg/mL
SMILES: O=C(Nc1ccc(C(F)(F)F)cc1)Nc1cccc(CNc2nccnc2Cl)c1
- Activity [1]: Active
- Activity [2]: Active
- Activity [3]: Active
- IC50 [5]: 9.18 µM
- Activity [7]: Active
- Activity [8]: Active
- Activity [9]: Active
- Activity [10]: Active
- Activity [11]: 21.41%
